Reference: ChEMBL document CHEMBL3797149, “1-Sulfonyl-6-Piperazinyl-7-Azaindoles as potent and pseudo-selective 5-HT6 receptor antagonists” (Bioorg Med Chem Lett, 2016)
The source made the active and inactive calls. The calls are words filed in the database; no cut-off is given here.

How the values were obtained:
CHO = test: Selectivity ratio of Ki for human dopamine D2S receptor expressed in CHO cell membrane to Ki for human 5HT6 receptor in HEK293 cell membrane; type: cell-based
Method in brief: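 Ki values come from in-house competition binding: [3H]-LSD displacement at 5-HT6 and [3H]-NMSP displacement at D2. Compounds were tested at eight concentrations from 5×10^-6 to 5×10^-13 M in triplicate. The ratio is D2 Ki divided by 5-HT6 Ki.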

Mus musculus [1] = test: Procognitive effect in CD1 mouse assessed as reversal of scopolamine-induced amnesia by measuring time spent in open arm in retention phase at 0.3 to 10 mg/kg, sc pretreated for 10 mins followed by scopolamine injection measured after 24 hrs by elevated […] maze test; type: functional, organism-based
Method in brief: (§1)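 Elevated plus maze in mice. Test article is given subcutaneously, then scopolamine 10 min later. In the acquisition phase (T1), open-arm time % ([open/(open+enclosed)]×100) and transfer latency to the enclosed arm are recorded. Retention phase (T2) follows 24 h later. n = 13–15 per group; data shown as mean ± SEM and median.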

Mus musculus [2] = test: Procognitive effect in CD1 mouse assessed as reversal of scopolamine-induced amnesia by measuring time spent in open arm in acquisition phase at 0.3 to 10 mg/kg, sc pretreated for 10 mins followed by scopolamine injection measured after 30 mins by elevated […] maze test; type: functional, organism-based; method in brief: as §1

**Q.** For CC(C)CS(=O)(=O)n1ccc2c(-c3ccc(C(F)(F)F)cc3)cc(N3CCN(C)CC3)nc21, which Ratio Ki (CHO) is on record?
**A.** 80

**Q.** What about the Activity (Mus musculus [1]) of the same compound?
**A.** Active

**Q.** What about the Activity (Mus musculus [2]) of the same compound?
**A.** Active
